Test results published in ChEMBL document CHEMBL5104104, “Inhibition of N-type calcium ion channels by tricyclic antidepressants - experimental and theoretical justification for their use for neuropathic pain” (RSC Med Chem, 2022).

Target: Voltage-dependent N-type calcium channel subunit alpha-1B (Homo sapiens, UniProt Q00975)
Assay: Inhibition of endogenous human CaV2.2 in human SH-SY5Y cells in presence of nifedipine by Calcium 4 dye based calcium influx fluorescence-imaging assay
Assay type: cell-based
Summary of the method: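 SH-SY5Y neuroblastoma cells with endogenous Cav2.2, seeded 48 h before assay and loaded with Calcium 4 dye in HEPES buffer pH 7.4 with 0.1% BSA and 10 µM nifedipine (30 min, 37 °C). Compound preincubated 300 s. Channels then opened with 90 mM KCl plus 5 mM CaCl2, fluorescence read 300 s more. 3-fold serial dilutions from 100 µM (1% DMSO). IC50 from concentration–response curves, mean ± SEM, n = 3–5.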

Chain of Voltage-dependent N-type calcium channel subunit alpha-1B (Q00975 whole entry): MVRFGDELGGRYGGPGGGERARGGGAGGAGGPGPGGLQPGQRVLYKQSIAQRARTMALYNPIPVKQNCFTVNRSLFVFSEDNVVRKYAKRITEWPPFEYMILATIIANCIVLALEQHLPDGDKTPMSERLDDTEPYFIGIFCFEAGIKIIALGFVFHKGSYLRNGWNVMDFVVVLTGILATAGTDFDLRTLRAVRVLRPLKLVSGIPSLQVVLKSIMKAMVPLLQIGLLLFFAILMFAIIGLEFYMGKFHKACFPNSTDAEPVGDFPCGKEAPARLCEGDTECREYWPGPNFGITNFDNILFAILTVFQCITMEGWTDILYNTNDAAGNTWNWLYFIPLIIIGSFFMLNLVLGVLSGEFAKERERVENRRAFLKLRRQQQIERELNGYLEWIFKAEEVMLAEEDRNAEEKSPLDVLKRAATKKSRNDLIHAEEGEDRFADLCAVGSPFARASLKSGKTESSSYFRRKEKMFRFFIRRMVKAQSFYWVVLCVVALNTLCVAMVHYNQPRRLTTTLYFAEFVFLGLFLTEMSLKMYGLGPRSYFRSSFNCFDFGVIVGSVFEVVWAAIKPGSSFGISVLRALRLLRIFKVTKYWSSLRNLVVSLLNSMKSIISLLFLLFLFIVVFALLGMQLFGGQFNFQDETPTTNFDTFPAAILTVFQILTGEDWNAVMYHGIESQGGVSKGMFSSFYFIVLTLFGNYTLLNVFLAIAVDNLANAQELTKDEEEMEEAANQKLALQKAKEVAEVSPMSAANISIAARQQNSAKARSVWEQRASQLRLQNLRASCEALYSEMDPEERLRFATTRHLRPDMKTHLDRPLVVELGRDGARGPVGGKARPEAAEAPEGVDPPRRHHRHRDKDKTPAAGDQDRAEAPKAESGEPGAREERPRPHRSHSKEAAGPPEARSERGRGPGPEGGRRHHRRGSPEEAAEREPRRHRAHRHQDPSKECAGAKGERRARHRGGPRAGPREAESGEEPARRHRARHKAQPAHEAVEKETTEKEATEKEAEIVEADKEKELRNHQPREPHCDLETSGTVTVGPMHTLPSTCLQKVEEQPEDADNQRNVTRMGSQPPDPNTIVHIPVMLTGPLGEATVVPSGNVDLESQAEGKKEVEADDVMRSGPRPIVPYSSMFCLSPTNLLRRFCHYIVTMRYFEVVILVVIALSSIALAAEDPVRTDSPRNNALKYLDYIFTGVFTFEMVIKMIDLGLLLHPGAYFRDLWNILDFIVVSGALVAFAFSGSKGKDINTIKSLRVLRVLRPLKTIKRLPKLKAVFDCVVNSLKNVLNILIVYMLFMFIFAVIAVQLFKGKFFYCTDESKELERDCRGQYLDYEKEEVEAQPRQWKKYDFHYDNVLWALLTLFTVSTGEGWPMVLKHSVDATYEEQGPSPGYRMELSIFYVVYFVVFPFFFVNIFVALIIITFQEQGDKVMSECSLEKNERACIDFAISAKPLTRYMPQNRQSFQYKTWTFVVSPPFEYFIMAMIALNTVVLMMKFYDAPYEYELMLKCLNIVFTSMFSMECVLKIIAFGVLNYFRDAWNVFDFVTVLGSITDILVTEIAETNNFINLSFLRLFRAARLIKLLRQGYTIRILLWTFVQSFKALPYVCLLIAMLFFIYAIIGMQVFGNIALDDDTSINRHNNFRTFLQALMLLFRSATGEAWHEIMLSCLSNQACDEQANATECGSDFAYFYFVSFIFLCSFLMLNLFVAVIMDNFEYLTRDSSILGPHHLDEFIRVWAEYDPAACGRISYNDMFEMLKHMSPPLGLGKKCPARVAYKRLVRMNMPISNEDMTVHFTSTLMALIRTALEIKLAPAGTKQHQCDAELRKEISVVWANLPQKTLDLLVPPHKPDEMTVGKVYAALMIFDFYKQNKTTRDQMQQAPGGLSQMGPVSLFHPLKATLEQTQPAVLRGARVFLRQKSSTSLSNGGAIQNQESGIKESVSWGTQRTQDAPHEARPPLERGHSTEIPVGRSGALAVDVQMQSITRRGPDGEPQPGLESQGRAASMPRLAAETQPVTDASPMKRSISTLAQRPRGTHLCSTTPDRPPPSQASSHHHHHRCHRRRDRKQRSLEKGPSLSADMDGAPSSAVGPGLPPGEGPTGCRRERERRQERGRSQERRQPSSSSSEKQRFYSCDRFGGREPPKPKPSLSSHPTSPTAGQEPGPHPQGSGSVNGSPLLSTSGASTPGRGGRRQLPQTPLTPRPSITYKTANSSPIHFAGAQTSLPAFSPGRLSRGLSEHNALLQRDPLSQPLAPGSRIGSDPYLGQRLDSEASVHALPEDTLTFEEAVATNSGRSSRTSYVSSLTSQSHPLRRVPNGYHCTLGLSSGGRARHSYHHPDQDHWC

SMILES | IC50
CN(C)CCC=C1c2ccccc2CCc2ccccc21 [AMITRIPTYLINE] | 12 µM
Clc1ccc2c(c1)C(N1CCNCC1)=Nc1ccccc1O2 [AMOXAPINE] | 27 µM
CNCCCN1c2ccccc2CCc2ccccc21 [DESIPRAMINE] | 11 µM
CN(C)CC/C=C1\c2ccccc2COc2ccccc21 [E-DOXEPIN] | 18 µM
CN(C)CCCN1c2ccccc2CCc2ccccc21 [IMIPRAMINE] | 22 µM
OCCN1CCN(CCCN2c3ccccc3C=Cc3ccccc32)CC1 [OPIPRAMOL] | 24 µM
CC(CN1c2ccccc2Sc2ccccc21)N(C)C (stereo not drawn) [PROMETHAZINE] | 18 µM
CNCCCC1c2ccccc2C=Cc2ccccc21 [PROTRIPTYLINE] | 14 µM
CC(CN(C)C)CN1c2ccccc2CCc2ccccc21 (stereo not drawn) [TRIMIPRAMINE] | 11 µM

Stronger by IC50, values ahead:

IC50 | SMILES
9 µM | CN(C)CCCN1c2ccccc2CCc2ccc(Cl)cc21 [CLOMIPRAMINE]
10 µM | CN(C)CCC=C1c2ccccc2C=Cc2ccccc21 [CYCLOBENZAPRINE]
10 µM | CNCCCC12CCC(c3ccccc31)c1ccccc12 [MAPROTILINE]
10 µM | CNCCC=C1c2ccccc2CCc2ccccc21 [NORTRIPTYLINE]
